Calls of active or inactive are those of the source. The calls are words filed in the database; no cut-off is given here.
Tests used:
[1] = Terminal half life in CD1 mouse at 20 mg/kg, po; type: ADME, organism-based; parameters: dose 20 mg/kg, route oral; details: in vivo, read-out: beta t1/2
Procedure, shortened: (§1)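 Terminal cardiac bleeds were taken in groups of three at set times. Plasma was acetonitrile-precipitated with internal standard and analysed by LC/MS/MS against a spiked-plasma standard curve. Parameters came from noncompartmental analysis.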

Salmonella typhimurium [2] = assay: Antibacterial activity against Salmonella Typhimurium SL1344 infected in 129x1/SvJ mouse assessed as survival at 20 mg/kg, po administered 3 hrs pre and 3 hrs post-bacterial challenge measured after 12 days; type: functional
Procedure, shortened: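 Female 129x1/SvJ mice, 7–9 weeks old, were infected intraperitoneally with 10^8 cfu S. typhimurium SL1344. The test agent was given orally at 20 mg/kg in 5% DMSO/23% PEG400/70% Na bicarbonate pH 9/2% Tween 80, 3 h before and 3 h after infection. Controls were drug alone and infection alone. Groups of 10 mice were used and the experiment was repeated twice. Morbidity and death were recorded daily, and survivors were euthanized at day 12.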

[3] = AUC in CD1 mouse at 20 mg/kg, po; type: ADME, organism-based; parameters: dose 20 mg/kg, route oral; details: plasma; procedure, shortened: as §1
Escherichia coli [4] = assay: Antibacterial activity against Escherichia coli infected in New Zealand white rabbit assessed as inhibition of bacterial colonization in ileum at 20 mg/kg administered 24 hrs post-bacterial challenge; type: functional, organism-based; parameters: dose 20 mg/kg
Mus musculus [5] = assay: Toxicity in CD1 mouse assessed as change in spleen weight at 20 mg/kg, po administered daily once for 5 days measured 3 days after final dose; type: organism-based; parameters: dose 20 mg/kg, route oral; details: in vivo, 72 h
Procedure, shortened: (§2)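 Female CD-1 mice (~22 g), three per group, given 20 mg/kg by oral gavage once daily for 5 days. Vehicle-only mice served as controls. Animals were weighed and observed daily. Three days after the last dose they were weighed and sacrificed. Blood was taken for chemistry and complete blood counts, and organs were weighed.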

Mus musculus [6] = assay: Toxicity in CD1 mouse assessed as change in brain weight at 20 mg/kg, po administered daily once for 5 days measured 3 days after final dose; type: organism-based; parameters: dose 20 mg/kg, route oral; details: in vivo; procedure, shortened: as §2
Mus musculus [7] = assay: Toxicity in CD1 mouse assessed as mean corpuscular hemoglobin at 20 mg/kg, po administered daily once for 5 days measured 3 days after final dose; type: organism-based; parameters: dose 20 mg/kg, route oral; details: in vivo, 72 h; procedure, shortened: as §2
Escherichia coli [8] = assay: Inhibition of AI3-induced Qsec-dependent virulence gene eae expression in Escherichia coli at 5 pM by quantitative real-time PCR; type: functional, organism-based
Mus musculus [9] = assay: Toxicity in CD1 mouse assessed as glucose levels at 20 mg/kg, po administered daily once for 5 days measured 3 days after final dose; type: organism-based; parameters: dose 20 mg/kg, route oral; details: in vivo, 72 h; procedure, shortened: as §2
Salmonella typhimurium [10] = assay: Inhibition of norepinephrine-induced virulence gene sifA expression in Salmonella Typhimurium at 5 pM; type: functional, organism-based; details: Salmonella enterica subsp. enterica serovar Typhimurium
Escherichia coli [11] = assay: Inhibition of epinephrine-induced EspB protein secretion in Escherichia coli 8624 at 5 nM by Western blot; type: functional, organism-based
Procedure, shortened: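 Secreted proteins in cell-free supernatant were TCA-precipitated and immunoblotted with rabbit polyclonal anti-EspA and anti-EspB, with ECL detection.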

[12] = Cmax in CD1 mouse at 20 mg/kg, iv administered as bolus dose; type: ADME, organism-based; parameters: dose 20 mg/kg, route intravenous; details: in vivo
Procedure, shortened: (§3)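 Groups of three were bled terminally by cardiac puncture at set times. Plasma was acetonitrile-precipitated with internal standard and quantified by electrospray LC/MS/MS against a plasma standard curve (10-1000 ng/ml). Noncompartmental analysis was used.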

Mus musculus [13] = assay: Toxicity in CD1 mouse assessed as RBC counts at 20 mg/kg, po administered daily once for 5 days measured 3 days after final dose; type: organism-based; parameters: dose 20 mg/kg, route oral; details: in vivo, 72 h
[14] = test system: Francisella tularensis subsp. tularensis SCHU S4; assay: Inhibition of virulence gene iglC expression in Francisella tularensis SCHU S4 at 5 pM by quantitative real-time PCR; type: functional, organism-based
[15] = test system: Francisella tularensis subsp. tularensis SCHU S4; assay: Inhibition of virulence gene qseC expression in Francisella tularensis SCHU S4 at 5 pM by quantitative real-time PCR; type: functional, organism-based
[16] = test system: Francisella tularensis subsp. tularensis SCHU S4; assay: Bacteriostatic activity against Francisella tularensis SCHU S4 at 1 uM; type: functional, organism-based
Salmonella typhimurium [17] = assay: Bacteriostatic activity against Salmonella Typhimurium SL1344 at 1 uM; type: functional, organism-based; details: Salmonella enterica subsp. enterica serovar Typhimurium str. SL1344
Escherichia coli [18] = assay: Antibacterial activity against Escherichia coli infected in New Zealand white rabbit assessed as inhibition of bacterial colonization in cecum at 20 mg/kg administered along with bacterial challenge; type: functional, organism-based; parameters: dose 20 mg/kg; details: Caecum
Escherichia coli [19] = assay: Inhibition of Escherichia coli attaching-effacing lesions formation in infected human HeLa cells at 5 pM by FAS test; type: functional, organism-based
Procedure, shortened: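 HeLa monolayers on glass coverslips were infected with a 1:100 dilution of overnight LB cultures for 6 h at 37 °C, 5% CO2. Cells were permeabilized with 0.2% Triton X-100 and stained with FITC-phalloidin for actin and propidium iodide for bacteria. Whole fields of ≥6 coverslips per strain were scored for AE lesions by fluorescence microscopy.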

Mus musculus [20] = assay: Toxicity in CD1 mouse assessed as alkaline phosphatase levels at 20 mg/kg, po administered daily once for 5 days measured 3 days after final dose; type: organism-based; parameters: dose 20 mg/kg, route oral; details: in vivo, 72 h
[21] = molecular target: Beta-3 adrenergic receptor (Homo sapiens) (UniProt P13945); assay: Activation of human beta-3-adrenergic receptor expressed in HEK293 cells assessed as cAMP release at 5 uM; type: functional, cell-based
Chain of Beta-3 adrenergic receptor (Homo sapiens) (P13945 whole entry, looked up): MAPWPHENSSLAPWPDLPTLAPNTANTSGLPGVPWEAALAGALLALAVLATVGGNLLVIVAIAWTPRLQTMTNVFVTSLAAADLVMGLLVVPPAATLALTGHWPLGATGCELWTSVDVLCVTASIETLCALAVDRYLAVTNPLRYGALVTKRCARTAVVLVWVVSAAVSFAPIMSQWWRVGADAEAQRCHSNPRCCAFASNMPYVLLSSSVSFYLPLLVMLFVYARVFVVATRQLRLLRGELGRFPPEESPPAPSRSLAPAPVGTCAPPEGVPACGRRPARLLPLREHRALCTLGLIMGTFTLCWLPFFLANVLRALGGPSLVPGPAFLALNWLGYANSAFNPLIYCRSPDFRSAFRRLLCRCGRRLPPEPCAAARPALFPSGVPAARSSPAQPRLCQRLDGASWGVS
Procedure, shortened: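 Live HEK293 cells carried an EPAC-based cAMP BRET reporter and expressed endogenous β2 or exogenous β1 or β3 adrenergic receptors. Cells were exposed to test compound alone at 5 μM. Values are means of triplicates, representative of 3 experiments.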

Escherichia coli [22] = assay: Bactericidal activity against Escherichia coli 8624 at 1 uM in presence of epinephrine; type: functional, organism-based
[23] = AUC in CD1 mouse at 10 mg/kg, iv administered as bolus dose; type: ADME, organism-based; parameters: dose 10 mg/kg, route intravenous; details: plasma; procedure, shortened: as §3
Mus musculus [24] = assay: Toxicity in CD1 mouse assessed as hemoglobin levels at 20 mg/kg, po administered daily once for 5 days measured 3 days after final dose; type: organism-based; parameters: dose 20 mg/kg, route oral; details: in vivo, 72 h; procedure, shortened: as §2
Mus musculus [25] = assay: Toxicity in CD1 mouse assessed as aspartate transaminase levels at 20 mg/kg, po administered daily once for 5 days measured 3 days after final dose; type: organism-based; parameters: dose 20 mg/kg, route oral; details: in vivo, 72 h
Salmonella typhimurium [26] = assay: Antibacterial activity against Salmonella Typhimurium SL1344 infected in 129x1/SvJ mouse assessed as reduction of bacterial CFU in spleen at 20 mg/kg, po after 48 hrs relative to control; type: functional
Mus musculus [27] = assay: Toxicity in CD1 mouse assessed as change in liver weight at 20 mg/kg, po administered daily once for 5 days measured 3 days after final dose; type: organism-based; parameters: dose 20 mg/kg, route oral; details: in vivo, 72 h; procedure, shortened: as §2
Escherichia coli [28] = assay: Inhibition of epinephrine-induced Qsec-dependent virulence gene ler expression in Escherichia coli at 5 pM by quantitative real-time PCR; type: functional, organism-based
Escherichia coli [29] = assay: Antibacterial activity against Escherichia coli infected in New Zealand white rabbit assessed as inhibition of bacterial colonization in ileum at 20 mg/kg pretreated before 3 hrs of bacterial challenge; type: functional, organism-based; parameters: dose 20 mg/kg
Mus musculus [30] = assay: Toxicity in CD1 mouse assessed as red cell distribution width at 20 mg/kg, po administered daily once for 5 days measured 3 days after final dose; type: organism-based; parameters: dose 20 mg/kg, route oral; details: in vivo, 72 h; procedure, shortened: as §2

O=S(=O)(Nc1ccccc1)c1ccc(NC(=S)Nc2ccccc2)cc1
half-life [1]: 4.92 h
Activity (Salmonella typhimurium [2]): 20%
AUC [3]: 3470 ng·h/mL
Activity (Escherichia coli [4]): inactive
Activity (Mus musculus [5]): Non-toxic
Activity (Mus musculus [6]): Non-toxic
Activity (Mus musculus [7]): 16.1 pg
Activity (Escherichia coli [8]): Active
Activity (Mus musculus [9]): 287 mg/dL
Activity (Salmonella typhimurium [10]): Active
Activity (Escherichia coli [11]): Active
Cmax [12]: 4750 ng/mL
Activity (Mus musculus [13]): 7.4 M/uL
Activity [14]: Active
Activity [15]: Active
Activity [16]: inactive
Activity (Salmonella typhimurium [17]): inactive
Activity (Escherichia coli [18]): inactive
Activity (Escherichia coli [19]): Active
Activity (Mus musculus [20]): 141.3 U/L
Activity [21]: inactive
Activity (Escherichia coli [22]): inactive
AUC [23]: 2400 ng·h/mL
Activity (Mus musculus [24]): 12 g/dL
Activity (Mus musculus [25]): 120.3 U/L
fold change (FC) (Salmonella typhimurium [26]): 10
Activity (Mus musculus [27]): Non-toxic
Activity (Escherichia coli [28]): Active
Activity (Escherichia coli [29]): inactive
Activity (Mus musculus [30]): 17.6%

— ChEMBL document CHEMBL1152867, “Targeting QseC signaling and virulence for antibiotic development” (Science, 2008)
